Test results reported in ChEMBL document CHEMBL4004844, “Structure-based design, synthesis and antitumoral evaluation of enulosides” (Eur J Med Chem, 2017).

What was measured:
NCI-H292 [1] = assay: Growth inhibition of human NCI-H292 cells after 72 hrs by MTT assay; assay type: functional, cell-based; conditions: NCI-H292, 72 h
Method in brief: (§1)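 Cells kept in RPMI 1640 or DMEM with 10% FBS, 2 mM glutamine, penicillin/streptomycin, at 37 °C and 5% CO2. Seeded at 10⁵ cells/mL (adherent NCI-H292, MCF-7, HEP-2) or 3 × 10⁵ cells/mL (HL-60). Compounds at 0.1–25 in 0.1% DMSO for 72 h, with DMSO controls. MTT read at 595 nm. IC50 with 95% CI from nonlinear regression, two experiments.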

MCF7 [2] = assay: Growth inhibition of human MCF7 cells after 72 hrs by MTT assay; assay type: functional, cell-based; conditions: MCF7, 72 h; method in brief: as §1
HL-60 [3] = assay: Growth inhibition of human HL60 cells after 72 hrs by MTT assay; assay type: functional, cell-based; conditions: HL-60, 72 h
HEp-2 [4] = assay: Growth inhibition of human Hep2 cells after 72 hrs by MTT assay; assay type: functional, cell-based; conditions: HEp-2, 72 h; method in brief: as §1
NCI-H292 [5] = assay: Growth inhibition of human NCI-H292 cells at 25 ug/ml after 72 hrs by MTT assay relative to control; assay type: functional; conditions: NCI-H292, 72 h, read-out: GI
Method in brief: (§2)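 Preliminary single-concentration screen at 25 by MTT reduction. Cells seeded at 10⁵ cells/mL (adherent) or 3 × 10⁵ cells/mL (HL-60), exposed for 72 h in 0.1% DMSO. Percent growth inhibition relative to DMSO-treated controls, from absorbance at 595 nm.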

MCF7 [6] = assay: Growth inhibition of human MCF7 cells at 25 ug/ml after 72 hrs by MTT assay relative to control; assay type: functional; conditions: MCF7, 72 h, read-out: GI; method in brief: as §2
HL-60 [7] = assay: Growth inhibition of human HL60 cells at 25 ug/ml after 72 hrs by MTT assay relative to control; assay type: functional; conditions: HL-60, 72 h, read-out: GI; method in brief: as §2
HEp-2 [8] = assay: Growth inhibition of human Hep2 cells at 25 ug/ml after 72 hrs by MTT assay relative to control; assay type: functional; conditions: HEp-2, 72 h, read-out: GI; method in brief: as §2
[9] = Solubility in water; assay type: physicochemical; conditions: buffer

Structure (SMILES)	IC50 (NCI-H292 [1]) [µM]	IC50 (MCF7 [2]) [µM]	IC50 (HL-60 [3]) [µM]	IC50 (HEp-2 [4]) [µM]	inhibition of growth at 25 µg/mL (NCI-H292 [5]) [%]	inhibition of growth at 25 µg/mL (MCF7 [6]) [%]	inhibition of growth at 25 µg/mL (HL-60 [7]) [%]	inhibition of growth at 25 µg/mL (HEp-2 [8]) [%]	solubility [9]
C=CCO[C@@H]1C=CC(=O)[C@@H](CO)O1	10.3	16.3	4.9	26.1					
CCO[C@@H]1C=C[C@H](O)[C@@H](CO)O1					17.4	20.4	31.4	12.5	
CCO[C@@H]1C=C[C@H](OC(C)=O)[C@@H](COC(C)=O)O1					2.1	5.1	12.3	9.3	
CC(C)O[C@@H]1C=CC(=O)[C@@H](CO)O1	24.2	36	9.7	34.9					
CCCO[C@@H]1C=CC(=O)[C@@H](CO)O1	15.6	18.3	10.7	13.4					
C#CCCO[C@@H]1C=CC(=O)[C@@H](CO)O1	12.7		2.5	7.1					
O=C1C=C[C@@H](OC2CCCCC2)O[C@@H]1CO	2.6	11	13.3	7.5					
O=C1C=C[C@@H](OCc2ccccc2)O[C@@H]1CO	3.8	11.1	27.3	8.5					
COc1cccc2c1C(=O)c1c(O)c3c(c(O)c1C2=O)C[C@@](O)(C(=O)CO)C[C@@H]3O[C@H]1C[C@H](N)[C@H](O)[C@H](C)O1 [DOXORUBICIN]	0.6	0.6		1.3					
C#CCO[C@@H]1C=CC(=O)[C@@H](CO)O1	6.6	10.4	9.3	15.4					
O=C1C=C[C@@H](OC2CCCC2)O[C@@H]1CO	19.8	20.7	4.2	8					
COCCOCCOCCO[C@@H]1C=CC(=O)[C@@H](CO)O1	35.5		7.9	32.1					Soluble
CCO[C@@H]1C=CC(=O)[C@@H](CO)O1	18		3.5	5.8	100	97.2	100	100	
